What was measured:
HEK-293T = assay: Multiplex assay against HEK293T; type: toxicity, cell-based; settings: human;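 for Population Tubulin-Different-Phenotype (%): share of the cells with healthy nuclei that show this phenotype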
In short: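 Cells stained live at seeding with Hoechst33342, BioTracker Green Microtubule Cytoskeleton Dye, MitoTracker Red and Annexin V Alexa Fluor 680 were imaged on a CQ1 microscope at 37°C and 5% CO2 after compound addition. Their classification by CellPathfinder machine-learning gating ran from Hoechst high-intensity objects versus normal cells, to healthy, pyknosed or fragmented nuclei among normal cells, to mitotic or apoptotic among pyknosed cells. Tubulin, mitochondrial-mass and membrane-permeability phenotypes are per cents of healthy-nucleus cells.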

Fibroblast = assay: Incucyte cell viability with human fibroblast; type: toxicity, cell-based; settings: 10 µM, compound concentration 10 uM; note: filed as whole numbers so only -1 and 0 and 1 occur
[1] = 12 h, 1 µM, compound concentration 1 uM, replicate 1
[2] = 12 h, 1 µM, compound concentration 1 uM, replicate 2
[3] = 12 h, 10 µM, compound concentration 10 uM, replicate 1
[4] = 12 h, 10 µM, compound concentration 10 uM, replicate 2
[5] = 24 h, 1 µM, compound concentration 1 uM, replicate 1
[6] = 24 h, 1 µM, compound concentration 1 uM, replicate 2
[7] = 24 h, 10 µM, compound concentration 10 uM, replicate 1
[8] = 24 h, 10 µM, compound concentration 10 uM, replicate 2

**Q.** With CCOc1cc(N2CCC(O)CC2)ccc1Nc1ncc2c(n1)N(C1CCCC1)CCC(=O)N2C as the molecule, how does the “Population Apoptotic (%)” value (HEK-293T; [1]) read?
**A.** 17%

**Q.** What about the “Population Fragmented Nuclei (%)” value (HEK-293T; [1]) of the same molecule?
**A.** 18%

**Q.** And the “Population Healthy Nuclei (%)” value (HEK-293T; [1])?
**A.** 58%

**Q.** And the “Population Hoechst High Intensity Objects (%)” value (HEK-293T; [1])?
**A.** 13%

**Q.** And the “Population Membrane Permeable-Phenotype (%)” value (HEK-293T; [1])?
**A.** 3%

**Q.** And the “Population Mitochondria Different-Phenotype (%)” value (HEK-293T; [1])?
**A.** 5%

**Q.** What about the “Population Mitotic Cells (%)” value (HEK-293T; [1]) of the same molecule?
**A.** 82%

**Q.** What about the “Population Normal (%)” value (HEK-293T; [1]) of the same molecule?
**A.** 86%

**Q.** What about the “Population Pyknosed Nuclei (%)” value (HEK-293T; [1]) of the same molecule?
**A.** 22%

**Q.** What about the “Population Tubulin-Different-Phenotype (%)” value (HEK-293T; [1]) of the same molecule?
**A.** 3%

**Q.** What about the “Total Cell Count” value (HEK-293T; [1]) of the same molecule?
**A.** 614

**Q.** What about the “Population Apoptotic (%)” value (HEK-293T; [2]) of the same molecule?
**A.** 4%

**Q.** And the “Population Fragmented Nuclei (%)” value (HEK-293T; [2])?
**A.** 6%

**Q.** And the “Population Healthy Nuclei (%)” value (HEK-293T; [2])?
**A.** 87%

**Q.** And the “Population Hoechst High Intensity Objects (%)” value (HEK-293T; [2])?
**A.** 2%

**Q.** What about the “Population Membrane Permeable-Phenotype (%)” value (HEK-293T; [2]) of the same molecule?
**A.** 1%

**Q.** And the “Population Mitochondria Different-Phenotype (%)” value (HEK-293T; [2])?
**A.** 15%

**Q.** What about the “Population Mitotic Cells (%)” value (HEK-293T; [2]) of the same molecule?
**A.** 95%

**Q.** And the “Population Normal (%)” value (HEK-293T; [2])?
**A.** 97%

**Q.** What about the “Population Pyknosed Nuclei (%)” value (HEK-293T; [2]) of the same molecule?
**A.** 5%

**Q.** What about the “Population Tubulin-Different-Phenotype (%)” value (HEK-293T; [2]) of the same molecule?
**A.** 5%

**Q.** What about the “Total Cell Count” value (HEK-293T; [2]) of the same molecule?
**A.** 1724

**Q.** And the “Population Apoptotic (%)” value (HEK-293T; [3])?
**A.** 14%

**Q.** What about the “Population Fragmented Nuclei (%)” value (HEK-293T; [3]) of the same molecule?
**A.** 18%

**Q.** And the “Population Healthy Nuclei (%)” value (HEK-293T; [3])?
**A.** 62%

**Q.** What about the “Population Hoechst High Intensity Objects (%)” value (HEK-293T; [3]) of the same molecule?
**A.** 13%

**Q.** What about the “Population Membrane Permeable-Phenotype (%)” value (HEK-293T; [3]) of the same molecule?
**A.** 4%

**Q.** And the “Population Mitochondria Different-Phenotype (%)” value (HEK-293T; [3])?
**A.** 5%

**Q.** And the “Population Mitotic Cells (%)” value (HEK-293T; [3])?
**A.** 85%

**Q.** And the “Population Normal (%)” value (HEK-293T; [3])?
**A.** 86%

**Q.** And the “Population Pyknosed Nuclei (%)” value (HEK-293T; [3])?
**A.** 19%

**Q.** And the “Population Tubulin-Different-Phenotype (%)” value (HEK-293T; [3])?
**A.** 4%

**Q.** What about the “Total Cell Count” value (HEK-293T; [3]) of the same molecule?
**A.** 550

**Q.** And the “Population Apoptotic (%)” value (HEK-293T; [4])?
**A.** 8%

**Q.** And the “Population Fragmented Nuclei (%)” value (HEK-293T; [4])?
**A.** 9%

**Q.** What about the “Population Healthy Nuclei (%)” value (HEK-293T; [4]) of the same molecule?
**A.** 86%

**Q.** And the “Population Hoechst High Intensity Objects (%)” value (HEK-293T; [4])?
**A.** 1%

**Q.** What about the “Population Membrane Permeable-Phenotype (%)” value (HEK-293T; [4]) of the same molecule?
**A.** 0%

**Q.** And the “Population Mitotic Cells (%)” value (HEK-293T; [4])?
**A.** 92%

**Q.** What about the “Population Normal (%)” value (HEK-293T; [4]) of the same molecule?
**A.** 98%

**Q.** What about the “Population Pyknosed Nuclei (%)” value (HEK-293T; [4]) of the same molecule?
**A.** 4%

**Q.** What about the “Population Tubulin-Different-Phenotype (%)” value (HEK-293T; [4]) of the same molecule?
**A.** 2%

**Q.** And the “Total Cell Count” value (HEK-293T; [4])?
**A.** 1779

**Q.** What about the “Population Apoptotic (%)” value (HEK-293T; [5]) of the same molecule?
**A.** 19%

**Q.** What about the “Population Fragmented Nuclei (%)” value (HEK-293T; [5]) of the same molecule?
**A.** 16%

**Q.** What about the “Population Healthy Nuclei (%)” value (HEK-293T; [5]) of the same molecule?
**A.** 73%

**Q.** And the “Population Hoechst High Intensity Objects (%)” value (HEK-293T; [5])?
**A.** 7%

**Q.** And the “Population Membrane Permeable-Phenotype (%)” value (HEK-293T; [5])?
**A.** 2%

**Q.** And the “Population Mitochondria Different-Phenotype (%)” value (HEK-293T; [5])?
**A.** 4%

**Q.** And the “Population Mitotic Cells (%)” value (HEK-293T; [5])?
**A.** 80%

**Q.** What about the “Population Normal (%)” value (HEK-293T; [5]) of the same molecule?
**A.** 92%

**Q.** What about the “Population Pyknosed Nuclei (%)” value (HEK-293T; [5]) of the same molecule?
**A.** 9%

**Q.** What about the “Population Tubulin-Different-Phenotype (%)” value (HEK-293T; [5]) of the same molecule?
**A.** 3%

**Q.** And the “Total Cell Count” value (HEK-293T; [5])?
**A.** 619

**Q.** And the “Population Apoptotic (%)” value (HEK-293T; [6])?
**A.** 4%

**Q.** What about the “Population Fragmented Nuclei (%)” value (HEK-293T; [6]) of the same molecule?
**A.** 26%

**Q.** What about the “Population Healthy Nuclei (%)” value (HEK-293T; [6]) of the same molecule?
**A.** 72%

**Q.** And the “Population Hoechst High Intensity Objects (%)” value (HEK-293T; [6])?
**A.** 3%

**Q.** What about the “Population Membrane Permeable-Phenotype (%)” value (HEK-293T; [6]) of the same molecule?
**A.** 0%

**Q.** And the “Population Mitochondria Different-Phenotype (%)” value (HEK-293T; [6])?
**A.** 3%

**Q.** And the “Population Mitotic Cells (%)” value (HEK-293T; [6])?
**A.** 95%

**Q.** And the “Population Normal (%)” value (HEK-293T; [6])?
**A.** 96%

**Q.** And the “Population Pyknosed Nuclei (%)” value (HEK-293T; [6])?
**A.** 1%

**Q.** And the “Population Tubulin-Different-Phenotype (%)” value (HEK-293T; [6])?
**A.** 1%

**Q.** What about the “Total Cell Count” value (HEK-293T; [6]) of the same molecule?
**A.** 2649

**Q.** And the “Population Apoptotic (%)” value (HEK-293T; [7])?
**A.** 19%

**Q.** And the “Population Fragmented Nuclei (%)” value (HEK-293T; [7])?
**A.** 13%

**Q.** What about the “Population Healthy Nuclei (%)” value (HEK-293T; [7]) of the same molecule?
**A.** 76%

**Q.** And the “Population Hoechst High Intensity Objects (%)” value (HEK-293T; [7])?
**A.** 6%

**Q.** And the “Population Membrane Permeable-Phenotype (%)” value (HEK-293T; [7])?
**A.** 8%

**Q.** And the “Population Mitochondria Different-Phenotype (%)” value (HEK-293T; [7])?
**A.** 5%

**Q.** What about the “Population Mitotic Cells (%)” value (HEK-293T; [7]) of the same molecule?
**A.** 80%

**Q.** What about the “Population Normal (%)” value (HEK-293T; [7]) of the same molecule?
**A.** 93%

**Q.** What about the “Population Pyknosed Nuclei (%)” value (HEK-293T; [7]) of the same molecule?
**A.** 9%

**Q.** What about the “Population Tubulin-Different-Phenotype (%)” value (HEK-293T; [7]) of the same molecule?
**A.** 2%

**Q.** What about the “Total Cell Count” value (HEK-293T; [7]) of the same molecule?
**A.** 597

**Q.** And the “Population Apoptotic (%)” value (HEK-293T; [8])?
**A.** 0%

**Q.** What about the “Population Fragmented Nuclei (%)” value (HEK-293T; [8]) of the same molecule?
**A.** 27%

**Q.** And the “Population Healthy Nuclei (%)” value (HEK-293T; [8])?
**A.** 70%

**Q.** And the “Population Hoechst High Intensity Objects (%)” value (HEK-293T; [8])?
**A.** 3%

**Q.** What about the “Population Membrane Permeable-Phenotype (%)” value (HEK-293T; [8]) of the same molecule?
**A.** 2%

**Q.** What about the “Population Mitochondria Different-Phenotype (%)” value (HEK-293T; [8]) of the same molecule?
**A.** 0%

**Q.** What about the “Population Mitotic Cells (%)” value (HEK-293T; [8]) of the same molecule?
**A.** 100%

**Q.** And the “Population Normal (%)” value (HEK-293T; [8])?
**A.** 96%

**Q.** And the “Population Pyknosed Nuclei (%)” value (HEK-293T; [8])?
**A.** 1%

**Q.** What about the “Total Cell Count” value (HEK-293T; [8]) of the same molecule?
**A.** 3112

**Q.** What about the “Growth Rate” value (Fibroblast; 0 h, replicate number 1, timepoint 0 hours) of the same molecule?
**A.** 1

**Q.** And the “Growth Rate” value (Fibroblast; 0 h, replicate number 2, timepoint 0 hours)?
**A.** 0

**Q.** And the “Growth Rate” value (Fibroblast; 6 h, replicate number 1, timepoint 6 hours)?
**A.** 0

**Q.** And the “Growth Rate” value (Fibroblast; 6 h, replicate number 2, timepoint 6 hours)?
**A.** 1

**Q.** What about the “Growth Rate” value (Fibroblast; 12 h, replicate number 1, timepoint 12 hours) of the same molecule?
**A.** 0

**Q.** What about the “Growth Rate” value (Fibroblast; 12 h, replicate number 2, timepoint 12 hours) of the same molecule?
**A.** 1

**Q.** What about the “Growth Rate” value (Fibroblast; 18 h, replicate number 1, timepoint 18 hours) of the same molecule?
**A.** 0

**Q.** What about the “Growth Rate” value (Fibroblast; 24 h, replicate number 1, timepoint 24 hours) of the same molecule?
**A.** 0
